# Experimental data from the EternaBench riboswitch data.
# Experiments:
# MS2 coat protein [1] = experiment: apparent Kd, MS2 coat protein; higher = weaker binding; RNA-MaP array; conditions: designed as: OFF switch for flavin mononucleotide
# Outline: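 For each design, the apparent Kd is the median of binding-curve fits across its clusters. Designs measured on fewer than 10 clusters were dropped. The RNAs were transcribed from sequenced DNA templates on an Illumina sequencing chip and incubated at room temperature, with or without input ligand, with fluorescently labeled MS2 coat protein at 1.5 nM to 3 μM.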
# MS2 coat protein [2] = experiment: apparent Kd, MS2 coat protein; higher = weaker binding; RNA-MaP array; FMN 200 µM where present
# Outline: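 Apparent Kd: the median of filtered binding-curve fits from single clusters. Designs were transcribed on Illumina sequencing-chip clusters by stalled E. coli RNA polymerase and titrated with SNAP-549-labelled MS2 coat protein from 0.7 or 1.5 nM, doubling to 3 µM, in 100 mM Tris-HCl pH 7.5, 80 mM KCl, 4 mM MgCl2, BSA, DTT, yeast tRNA and Tween-20. Each series ran without and then with constant ligand, and green signal was normalised to red-channel RNA signal and control-cluster median Fmax.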
# [3] = designed as: ON switch for flavin mononucleotide, no ligand
# [4] = ligand present: flavin mononucleotide, designed as: ON switch for flavin mononucleotide
# [5] = designed as: OFF switch for flavin mononucleotide, no ligand
# [6] = ligand present: flavin mononucleotide, designed as: OFF switch for flavin mononucleotide
Sequence,apparent Kd (MS2 coat protein [2]; [3]) [nM],apparent Kd (MS2 coat protein [2]; [4]) [nM],apparent Kd (MS2 coat protein [2]; [5]) [nM],apparent Kd (MS2 coat protein [2]; [6]) [nM],also measured
AUCGAUUUUAUAGGAUAUCGCACAUGAGGAUCACCCAUGUGCCCGACAGACUUAAAGCUCAAUCGCGAGAAGGAUAGAACAGGG,–,–,–,–,apparent Kd (MS2 coat protein [1]; no ligand): 8.63 nM; apparent Kd (MS2 coat protein [1]; ligand present: flavin mononucleotide): 8.02 nM
ACCAAUCACAUAGGAUAUAGAAUAUUAAAUUUUUACAUGAGGAUCACCCAUGUUUUAUUGGGAUACUAGAAGGAUGAGUAAUAA,113,108,–,–,–
UAUAAACAUGAGGAUCACCCAUGUAAUAAUAUGGGAGGAUAUCAGAUUUAAUUUAAUUUAUGAGAAGGCCUAAUAU,627,43.1,–,–,–
GUGGUACAUGAGGAUCACCCAUGUUAGGAUAUCGCGUGGUUUUUUGCGGCCGCGCGCGCGAGAAGGGACGUCUU,–,–,41.4,31.7,–
CGGCCCUAUCGAGGAUAUAAGUCUAGGACAUGAGGAUCACCCAUGUAUGUCUUAGAAGGCGAUAGGGCCAGCCUGUUACAGGCA,29.7,6.23,–,–,–
GCCUGACAUGAGGAUCACCCAUGUGAGGAUAUUUGGAUUGAGGAGUAGCACAUAGUCCAAAGAAGGUAUGUGGG,–,–,24.7,60.7,–
UGUGCCUCGAGAGGAUAUACAUGAGGAUCACCCAUGUAAGUAGAGGUGGAAACACCUCUACAAAUGUAGAAGGCUCGAGGCACA,–,–,20.6,58.3,–
GUAGCAUUCUGAGGAUAUUCAUACCGGUAACGGACAUGAGGAUCACCCAUGUGGCGAAAGCCUUGGGAGAAGGCAGUAUGCUAC,171,10,–,–,–
AUCGUGCAGCUUUGCUGUACGCGUACAUGAGGAUCACCCAUGUAGGAUAUGGUACGCUUUGCGUGCUAGAAGGAUAUGGAGAGG,–,–,16.9,21.1,–
GGAGCCGGCACCGAGGAUAUUCAUAUUAAAACAUGAGGAUCACCCAUGUAGGCCAGAAGGCCUUGGGAGAAGGCGGACCGGCUCG,654,31.1,–,–,–
UGUAUGGACAGAGGAUAUACAGAUAGGAUCUACUAUCAAACAGUCCUAACAUGAGGAUCACCCAUGUAGAAGGCUGUCCAUACU,–,–,20.6,82.1,–
GGGUACAUCGGAGGAUAUCAUGUAAAUACAUGAGGAUCACCCAUGUCGAUGGAGCCAUCGGAGAUUGAGAAGGCCGAUGUACCG,14.3,5.63,–,–,–
AGUCUGCGAGGAUAUACAUGAGGAUCACCCAUGUGCGAGAUACUAGUGAGGUCGAUUGGUAGAAGGCGCGGACA,–,–,111,66.1,–
CCGGCCGCCGUGAGGAUAUGCCCGCGCGCCCGCGGGCAGAAGGCACAUGAGGAUCACCCAUGUCCCGCGGCACC,–,–,13.8,15.7,–
GAGCGAAAGCUCAAUGUCGAUAGCAGAAGGACAUCCAAUAACAUGAAAACAUGAGGAUCACCCAUGUAGGAUAUGCUAUCGACU,–,–,5.55,6.55,–
CUUCUGUGAGGAUAUUAGUAGUAAAUAAAUAAAAUUAUUACUGAGAAGGCACAUGAGGAUCACCCAUGUUCCUC,–,–,35.1,392,–
AGCAAGUAUACAUGAGGAUCACCCAUGUUUGAUAGGGUUUUCAGAAGGUACAAUUUGAGAUAGAGUAAGGAUAUGAAAUAUGCG,182,56.3,–,–,–
GGUAAGAUGCAGAAGGUGUUAGCUAGAGCUACGACAUGAGGAUCACCCAUGUACUAGAAACAGUACAAGGAUAUGCAUCUUACA,17.1,6.12,–,–,–
GGUGCCAUGUAGAAGGCAGAUCUGAUUCAGAUCUGAGGAUAUACAUGAGGAUCACCCAUGUAAAGCCACCGCACGAGAGUGCAA,–,–,70.2,190,–
AAGAAGUGAGGAUAUGCUGCUCGUCACUUGCGUGAUGAGUAGCAGAAGGCACAUGAGGAUCACCCAUGUGAAGA,–,–,25.1,42.2,–
UCAAUUUUGCGAGGAUAUCGACCAUUCCUCUUUACAUGAGGAUCACCCAUGUUCUUUUUCUACAACGAGAAGGCGCUCAUAGUU,–,–,55.5,67.1,–
GGGUACAUCGGAGGAUAUCAUGUAAAUACAUGAGGAUCACCCAUGUCGAUGGAGACAUCGGAUAUUGAGAAGGCCGAUGUACCG,18.7,5.46,–,–,–
GUCAGCUCGUCAGGAUAUACGUCACUGCUUCGGCAGUGUGGUAAGAUCACAUGAGGAUCACCCAUGUAGAAGGGACGAGCUGAG,–,–,13.3,296,–
GCAGGUUUACGAGGAUAUGGGUGGUACGGACAUGAGGAUCACCCAUGUCUCCCAGAAGGCGUAGCCCAACAAAGAGAACAGGAG,160,22.5,–,–,–
GCCAUCACAUGAGGAUAUGCUCGGGUUUCCCGAGCAGAAGGCAUGUCAUAAGACAUGAGGAUCACCCAUGUAGUUAAGAUGGCA,399,14.5,–,–,–
GAACGCCUAGGAUAUACAUGAGGAUCACCCAUGUCGCCCAGUCCUGGAGUGACCUCUAGUAGAAGGAGGAAUAA,–,–,480,135,–
GUAGCUAUCGGAGGAUAUUCAUACCGGAAACGGACAUGAGGAUCACCCAUGUGGCGAAAGCCUUGGAAGAAGGCCGAUAGCUAC,4.08,3.56,–,–,–

Sequence,apparent Kd (MS2 coat protein [2]; [3]) [nM],apparent Kd (MS2 coat protein [2]; [4]) [nM],apparent Kd (MS2 coat protein [2]; [5]) [nM],apparent Kd (MS2 coat protein [2]; [6]) [nM],also measured
AAAAAUGGAGGAUAUACAUGAGGAUCACCCAUGUGUGGCCAUACUAUGUGCUCGUCAGGUAGAAGGCCAAAAAA,–,–,28.7,46,–
GUCAGCUCGUGAGGAUAUACAUGUGCUGGAAACAGCACUAUUAAAUUCACAUGAGGAUCACCCAUGUAGAAGGCACGAGCUGAU,–,–,15.4,19.1,–
AAGUCGUGAGGAUAUACAUGGAUAUACAUUUAUGUGGACCUACAUGAGGAUCACCCAUGUAGAAGGCACGAAUA,–,–,85.2,69.4,–
AAAACAUGAGGAUCACCCAUGUAUAGAUCGAUUAUUAGGAGUGAGGAUAUGCAAGUUAUAAGGUAGCAGAAGGCACUGGGAAAA,25.7,24.8,–,–,–
AACUCAGCAGGAUAUACAUACAAAUCCAUCAUGCCGUUUGAACAUGAGGAUCACCCAUGUAGAAGGGCUCACAC,–,–,28.7,51.5,–
AUUAUAUAGAAAGGAUAUUGAUUAUUAUUUUAACAUGAGGAUCACCCAUGUAGCCUUAUGUAUAACAAGAAGGUUCAUUUAUUA,–,–,75.9,89.5,–
CUUUAGUGAGGAUAUCGGUAGUAAUACAAUAGUAUUACUACUGAGAAGGCACAUGAGGAUCACCCAUGUUCCUC,–,–,29.9,233,–
UUGGCGACGUAGAAGGGUGACAUGAGGAUCACCCAUGUGCCGAUAUUUCUCGAGAUAUGUCGGCCACAGGAUAUACGUGCCAUC,59.3,31.9,–,–,–
UUUUAGUGAGGAUAUGUGGCUUCGAUCGUGAGAUCGAGGCUACAGAAGGCACAUGAGGAUCACCCAUGUUCCUC,–,–,38.3,597,–
GGAGAUACAUGAGGAUCACCCAUGUAGGAUAUCGGGCCUAUAUAUGGCGAAAGCCAUAUAUAGGCCGAGAAGGGCGUACACACC,–,–,8.07,7.52,–
AUGUACCUAGGAUAUACAUGAGGAUCACCCAUGUUAACUUUGCAAUCAAGUUAAUAUUGUAGAAGGAGGUGAAA,–,–,61.5,107,–
AAAAAACAUGAGGAUCACCCAUGUGAGGAUAUCGGAAAAGGAAAAAAAAAAAAGAAGACGAGAAGGCACAAAGA,–,–,48.4,60.4,–
UGGUUCCUGCAGAAGGUGUAGGCGACUUGCUUGCAAGGAUAUGCACAUGAGGAUCACCCAUGUAGCUAAAAGUUUGCAACGUGG,–,–,12.8,65.1,–
ACUUGCUUGCAGAAGGGUGACAUGAGGAUCACCCAUGUAGCGGGCCGGCGUAAAGUCAGCGCGCCACAGGAUAUGCAGGCCUCG,25.2,58.5,–,–,–
UGGGACGUCGUAGGAUAUGUAGGAUAUUCCUACAUGAGGAUCACCCAUGUUGACAUGGAAGAAGGACAGAAGGACGAUGUCCAU,211,4.78,–,–,–
UCCUUGUCCUGAGGAUAUCCGCGGUUCCCAAAAGGAGAAGGCAGGACAUGAGGAUCACCCAUGUACCCAGAACACGUGCAGAGU,–,–,14.6,90.9,–
GACAUGGUCCAGAAGGGCUAUUUAUUUAAUUAUUAUUUAGAACAGCAUAGCAGGAUAUGGCUAACAUGAGGAUCACCCAUGUUC,21.5,12.6,–,–,–
AAAAAACAUGAGGAUCACCCAUGUAAUAAAACGUCAGGAUAUUGAUUUUAUUAUUUAUUGCAAGAAGGGACAAAAA,56.5,24,–,–,–
AUUUAUGGCCAGAAGGACAUGAGGAUCACCCAUGUAGGAUAUGGACGAUUUUGCUCGGCGGCUUGUUUAGGAAGCACCGGUGGU,10.7,6.85,–,–,–
GUUAUUUAUGUAGGAUAUGCGAGGCGAGCCUGAGCAGAAGGACAUGAGGAUCACCCAUGUAUUGCGGUUUAUGUUCAGAUCGCU,–,–,15.3,19,–
AUCAGCUUGACAGGAUAUACAUCACUGCGAAAGCAGUGUAUCUUAAUAACAUGAGGAUCACCCAUGUAGAAGGGUCGAGCUGAU,–,–,18.4,32.6,–
CCUAUGUGAGGAUAUAGCCACAUUACGAAUAAGUAGUGUGGCUAGAAGGUACAUGAGGAUCACCCAUGUAUGGG,–,–,167,84.1,–
GGUACUCAAAGAGUACCAAUACGAACAUGAGGAUCACCCAUGUAGGAUAUGCUACUCAAAGAGUAGCAGAAGGACAUGUGCCUU,–,–,31.4,252,–
GGCGGUCGGGAGGAUAUUCGGGCUGUUUGGCUUGGAGAAGGCUCGACAUGAGGAUCACCCAUGUUGGUGUUUCC,–,–,561,103,–
CAGGGUAGAGGAUAUACGUAGGUACAGAUCUGUGUGUUCCUACAUGAGGAUCACCCAUGUAGAAGGCUAGCCUG,–,–,89.7,324,–
ACGUUUAAUACAGGAUAUGUUCUUAUACUAUAGAUUGGUUAUUACUUAAUUACAGAAGGGUAGAACAUGAGGAUCACCCAUGUA,507,261,–,–,–
